Experimental data from ChEMBL document CHEMBL3351242, “Tetrahydroxanthene-1,3(2H)-dione derivatives from Uvaria valderramensis” (2014).
≈ marks a conversion by molar mass, not a printed value. Calls of active or inactive are those of the source. No cut-off for these calls is given here.

Columns and labels:
Assay type in all cases: functional
[1] = test system: Mycobacterium tuberculosis; assay: Antitubercular activity against Mycobacterium tuberculosis H37Rv by MABA assay
Procedure, shortened: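 Microplate Alamar Blue assay on the H37Rv strain, with rifampin, isoniazid and streptomycin as positive drug controls; values reported as MIC in μg/mL.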

HUVEC = assay: Cytotoxicity against HUVEC; conditions: Homo sapiens
Procedure, shortened: (§1)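 Growth inhibition measured colorimetrically with CellTiter-Blue and MTT read-outs, with imatinib as reference drug; values reported as GI50 in μg/mL.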

K562 = assay: Cytotoxicity against human K562 cells; procedure, shortened: as §1
HeLa = assay: Cytotoxicity against human HeLa cells; procedure, shortened: as §1

## COc1ccc2c(c1)C[C@]1(OC)C(=O)/C(=C(O)/C=C/c3ccccc3)C(=O)C[C@@]1(OC)O2
[1]
  MIC: 10 µg/mL (≈ 22.9 µM)

## CC(=O)O[C@@H]1C(=O)C=COC=C1COC(=O)c1ccccc1
[1]
  MIC: 32 µg/mL (≈ 106 µM)
HUVEC
  GI50: 5.4 µg/mL (≈ 17.9 µM)
K562
  GI50: 1.4 µg/mL (≈ 4.63 µM)

## COc1ccc2c(c1)C[C@]1(O)C(=O)/C(=C(O)/C=C/c3ccccc3)C(=O)C[C@@]1(OC)O2 (relative stereo)
[1]
  MIC: inactive

## COc1ccc(C[C@H]2c3cc(O)c(OC)cc3CCN2C)cc1O [(S)-RETICULINE]
[1]
  MIC: 32 µg/mL (≈ 97.1 µM)

## COc1cccc2c1C(=O)c1c(O)c3c(c(O)c1C2=O)C[C@@](O)(C(=O)CO)C[C@@H]3O[C@H]1C[C@H](N)[C@H](O)[C@H](C)O1 [DOXORUBICIN]
HUVEC
  GI50: 0.1 µg/mL (≈ 0.184 µM)
K562
  GI50: 1 µg/mL (≈ 1.84 µM)
HeLa
  CC50: 2 µg/mL (≈ 3.68 µM)

## Cc1ccc(NC(=O)c2ccc(CN3CCN(C)CC3)cc2)cc1Nc1nccc(-c2cccnc2)n1 [IMATINIB]
HUVEC
  GI50: > 10 µg/mL
K562
  GI50: 0.1 µg/mL (≈ 0.203 µM)
HeLa
  CC50: > 10 µg/mL

## NNC(=O)c1ccncc1 [ISONIAZID]
[1]
  MIC: 0.63 µg/mL (≈ 4.59 µM)

## CO[C@H]1/C=C/O[C@@]2(C)Oc3c(C)c(O)c4c(O)c(c(/C=N/N5CCN(C)CC5)c(O)c4c3C2=O)NC(=O)/C(C)=C\C=C\[C@H](C)[C@H](O)[C@@H](C)[C@@H](O)[C@@H](C)[C@H](OC(C)=O)[C@@H]1C [RIFAMPIN]
[1]
  MIC: 0.15 µg/mL (≈ 0.182 µM)

## CN[C@@H]1[C@H](O[C@H]2[C@H](O[C@H]3[C@H](O)[C@@H](O)[C@H](N=C(N)N)[C@@H](O)[C@@H]3N=C(N)N)O[C@@H](C)[C@]2(O)C=O)O[C@@H](CO)[C@H](O)[C@H]1O [STREPTOMYCIN]
[1]
  MIC: 0.83 µg/mL (≈ 1.43 µM)
